T cruzi growth-1 = T. cruzi intracellular proliferation inhibitors, primary screen, cell-based, beta-gal Tulahuen parasites, NIH3T3 host, luminescence. inhibition, % at 8.34 µM. T. cruzi beta-gal in NIH3T3, GalScreen luminescence, 90 h. 77,000 tested, 5.9% active. AID 624255, 2012;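 active means mean inhibition above about 93%, with at least 55% of replicates each passing it, limit read from the data, passing the limit was not always enough; inconclusive means only one of those two conditions holds; inactive means neither condition holds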
IDH1 R132H inh = inhibitors of IDH1 R132H reductase, primary screen, biochemical, plate reader, single point. Isocitrate dehydrogenase [NADP] cytoplasmic (Homo sapiens), O75874. diaphorase/resazurin fluorescence, 60 min. inhibition, % at 10 µM. 70,000 tested, 0.18% active; in the data active means inhibition above about 34%; inconclusive means no clear call, values can overlap the other calls; inactive means below about 11%
Target sequence (O75874 whole entry R132H): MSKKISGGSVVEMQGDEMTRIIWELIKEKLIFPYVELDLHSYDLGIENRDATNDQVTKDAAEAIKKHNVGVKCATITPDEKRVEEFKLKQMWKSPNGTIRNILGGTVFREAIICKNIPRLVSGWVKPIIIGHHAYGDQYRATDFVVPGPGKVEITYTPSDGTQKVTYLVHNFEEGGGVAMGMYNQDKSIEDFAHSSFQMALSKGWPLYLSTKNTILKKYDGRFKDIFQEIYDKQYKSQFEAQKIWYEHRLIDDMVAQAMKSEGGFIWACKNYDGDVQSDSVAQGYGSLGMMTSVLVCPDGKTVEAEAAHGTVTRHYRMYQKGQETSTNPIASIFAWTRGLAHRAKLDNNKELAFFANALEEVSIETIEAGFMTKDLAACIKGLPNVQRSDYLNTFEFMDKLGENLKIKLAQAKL
KDM4C inh = inhibitors of GASC-1 (KDM4C) histone demethylase, primary screen, biochemical, single concentration HTS; Lysine-specific demethylase 4C (Homo sapiens), Q9H3R0; GST-KDM4C 2-372, H3K9me3 peptide, LANCE TR-FRET; inhibition, % at 12.5 µM; 96,000 tested, 0.15% active;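 active means mean replicate inhibition above about 25%, with at least 55% of replicates also reaching it, limit read from the data, passing the limit was not always enough; inconclusive means only one of those two conditions met; inactive means neither condition met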
Target sequence (Q9H3R0 2-372 limits assumed): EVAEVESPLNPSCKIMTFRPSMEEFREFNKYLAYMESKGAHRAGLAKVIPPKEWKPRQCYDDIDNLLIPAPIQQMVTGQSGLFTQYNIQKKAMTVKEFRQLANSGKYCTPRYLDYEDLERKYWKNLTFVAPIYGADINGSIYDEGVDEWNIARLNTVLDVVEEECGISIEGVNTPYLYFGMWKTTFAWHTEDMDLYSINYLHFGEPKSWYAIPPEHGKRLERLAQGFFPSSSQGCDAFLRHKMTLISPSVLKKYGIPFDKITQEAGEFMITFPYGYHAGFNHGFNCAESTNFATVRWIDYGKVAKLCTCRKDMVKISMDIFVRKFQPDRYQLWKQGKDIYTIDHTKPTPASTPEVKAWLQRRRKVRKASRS
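Test system – GST-tagged GASC-1 (JMJD2C) catalytic fragment, aa 2-372 · Medium – HEPES buffer, pH 7.5, plus ascorbate · Reagent – H3K9me3 peptide with Fe(II)/2OG · Compound – one test concentration per compound · Timing – 30 min reaction, 60 min detection, RT · Technique – TR-FRET with Eu antibody and ULight streptavidin, EDTA stop · Read-out basis – inhibition from TR-FRET ratio decrease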
T cruzi growth-2 = T. cruzi intracellular proliferation inhibitors, confirmation, cell-based, NIH3T3 host, beta-gal parasite, luminescence, cherry-pick; shares compounds with T cruzi growth-1; T. cruzi beta-gal in NIH3T3, GalScreen luminescence, 90 h; inhibition, % at 8.35 µM; 5,600 tested, 72% active;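 active means mean replicate inhibition above about 95% and at least 55% of replicates individually reaching it, limit read from the data; inconclusive means only one of the two criteria is met; inactive means neither criterion is met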
T cruzi growth-3 = inhibitors of intracellular T. cruzi replication, confirmation, NIH3T3 host cells, beta-gal parasites, cherry-pick, set 2; AID 651740, 2012; shares compounds with T cruzi growth-1; inhibition, % at 2.09 µM; 5,600 tested, 21% active; T. cruzi beta-gal in NIH3T3, GalScreen luminescence, 90 h;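 active means mean inhibition above about 95%, with at least 55% of replicates also reaching it, limit read from the data; inconclusive means meets just one of the two conditions; inactive means meets neither condition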
NIH3T3 tox = cytotoxicity in mouse NIH/3T3 fibroblasts, confirmation, cytotoxicity control for T. cruzi proliferation inhibitor project, cell-based, cherry-pick, single point; shares compounds with T cruzi growth-1; NIH/3T3 viability, CellTiter-Glo ATP luminescence, 90 h; cytotoxicity (signal decrease), % at 8.35 µM; 5,600 tested, 14% active; AID 651742, 2012;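 active means mean signal decrease across replicates above about 35% based on untreated-well scatter, with enough replicates individually passing, limit read from the data; inconclusive means no rule stated though some were filed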
NIH3T3 tox 2 = NIH/3T3 fibroblast cytotoxicity, confirmation, cytotoxicity control, cell-based, cherry-pick, single point, set 2; AID 651744, 2012; shares compounds with T cruzi growth-1; 5,600 tested, 56% active; NIH/3T3 viability, CellTiter-Glo ATP luminescence, 90 h; inhibition, % at 24.9 µM;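 active means mean loss of cell viability signal at or above a set limit, and enough replicates individually reaching it; inconclusive means meets only the mean limit or only the replicate share; inactive means meets neither condition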
Large screens that a line does not name were inactive (follow-up assays come after a bar, where shown). The full list was thinned out, with hits kept by preference.

COc1cccc(NC(=O)N(C)C[C@H]2Oc3cc(-c4ccccc4OC)ccc3S(=O)(=O)N([C@H](C)CO)C[C@@H]2C)c1	none (no result: T cruzi growth-1)
COc1ccc(C#Cc2ccc([C@H]3[C@@H](CO)N4CCCCN(C(=O)c5ccncc5)C[C@@H]34)cc2)cc1	T cruzi growth-1 116 (no result: IDH1 R132H inh) | T cruzi growth-2 104 | T cruzi growth-3 inactive | NIH3T3 tox inactive | NIH3T3 tox 2 inactive
C[C@@H]1CCCCO[C@@H](CN(C)Cc2ccc(Cl)c(Cl)c2)[C@H](C)CN([C@H](C)CO)C(=O)c2cc(NC(=O)Nc3ccccc3)ccc2O1	none (no result: IDH1 R132H inh)
Cc1ccc(C(=O)NCCCNc2ccccc2[N+](=O)[O-])cc1	none (no result: T cruzi growth-1, KDM4C inh)
Cc1noc(C)c1NC(=O)N(C)C[C@H]1OCCCC[C@H](C)Oc2ccc(NS(=O)(=O)c3cn(C)cn3)cc2C(=O)N([C@@H](C)CO)C[C@@H]1C	none
COc1cccc(S(=O)(=O)N(C)C[C@H]2Oc3cc(C#CCC(C)C)ccc3S(=O)(=O)N([C@H](C)CO)C[C@H]2C)c1	T cruzi growth-1 inconclusive | T cruzi growth-2 97.4 | T cruzi growth-3 115.2 | NIH3T3 tox inactive | NIH3T3 tox 2 74.2
C[C@@H]1CN([C@H](C)CO)C(=O)c2cc(NC(=O)Nc3ccccc3)ccc2O[C@@H](C)CCCCO[C@@H]1CN(C)Cc1ccc2c(c1)OCO2	T cruzi growth-1 inconclusive | T cruzi growth-2 inactive | T cruzi growth-3 inactive | NIH3T3 tox 94 | NIH3T3 tox 2 103
C[C@@H]1CCCCO[C@H](CN(C)Cc2ccccc2)[C@@H](C)CN([C@H](C)CO)C(=O)c2cc(NC(=O)NC3CCCCC3)ccc2O1	none
O=C(Nc1ccccc1)N1CCCCN2[C@H](C1)[C@@H](c1ccc(Br)cc1)[C@@H]2CO	none (no result: IDH1 R132H inh)
C[C@@H]1CN([C@H](C)CO)C(=O)c2cc(NS(=O)(=O)c3cn(C)cn3)ccc2O[C@@H](C)CCCCO[C@@H]1CN(C)Cc1ccccc1	none
CO[C@@H]1CN(C)C(=O)c2ccc(NS(=O)(=O)c3cn(C)cn3)cc2OC[C@@H](C)N(Cc2cccc(Cl)c2)C[C@H]1C	none (no result: T cruzi growth-1)
CO[C@@H]1CC[C@H]2CCN(C)C(=O)[C@@H](C)CN(C)C(=O)c3cccc(C#N)c3OC[C@H]1O2	none (no result: IDH1 R132H inh)
COc1cccc(S(=O)(=O)N(C)C[C@@H]2Oc3ncc(-c4cc5ccccc5o4)cc3C(=O)N([C@H](C)CO)C[C@@H]2C)c1	T cruzi growth-1 109 | T cruzi growth-2 104 | T cruzi growth-3 inactive | NIH3T3 tox 39 | NIH3T3 tox 2 inactive
COc1cccc(C(=O)Nc2ccc3c(c2)C(=O)N(C)C[C@H](OC)[C@H](C)CN(CC2CC2)[C@@H](C)CO3)c1	none
Cc1ccc(S(=O)(=O)Nc2ccc3c(c2)C(=O)N([C@@H](C)CO)C[C@H](C)[C@H](CN(C)Cc2ccc4c(c2)OCO4)O3)cc1	none (no result: IDH1 R132H inh)
CCCNC(=O)N1CC2(C1)CN(C(C)=O)[C@H](CO)c1c2c2ccc(OC)cc2n1C	none (no result: T cruzi growth-1, IDH1 R132H inh)
COc1ccc(C#Cc2ccc([C@@H]3[C@@H](CO)N4CCCCN(S(=O)(=O)c5ccccc5)C[C@@H]34)cc2)cc1	none (no result: IDH1 R132H inh, KDM4C inh)
CN1c2ccc(-c3cccc(F)c3)cc2[C@@H]2[C@@H](CCN2C(=O)C2CC2)[C@H]1CO	T cruzi growth-1 100 (no result: IDH1 R132H inh) | T cruzi growth-2 102 | T cruzi growth-3 101 | NIH3T3 tox inactive | NIH3T3 tox 2 91
O=S(=O)(c1ccccc1)N1CCCCN2[C@H](CO)[C@H](c3ccc(C#Cc4ccccc4)cc3)[C@H]2C1	none (no result: IDH1 R132H inh)
C[C@H](CO)N1C[C@H](C)[C@H](CN(C)Cc2ccncc2)OCCCC[C@H](C)Oc2ccc(NC(=O)Cc3ccccc3)cc2C1=O	T cruzi growth-1 103 | T cruzi growth-2 96 | T cruzi growth-3 inactive | NIH3T3 tox inactive | NIH3T3 tox 2 inactive
COc1ccc(S(=O)(=O)Nc2ccc3c(c2)C(=O)N([C@@H](C)CO)C[C@H](C)[C@H](CN(C)S(=O)(=O)c2ccc(OC)cc2)OCCCC[C@@H](C)O3)cc1	T cruzi growth-1 93 (no result: IDH1 R132H inh) | T cruzi growth-2 106 | T cruzi growth-3 inactive | NIH3T3 tox inactive | NIH3T3 tox 2 inactive
Cc1ccc(C2c3c(oc4ccccc4c3=O)C(=O)N2c2nnc(C)s2)o1 (configuration not stated)	none (no result: T cruzi growth-1, KDM4C inh)
COCC(=O)N1CC[C@@H]2[C@@H](CO)N(C)c3ccc(-c4ccc(F)cc4)cc3[C@@H]21	none (no result: IDH1 R132H inh)
C[C@H]1CN([C@@H](C)CO)C(=O)c2cccc(NC(=O)Nc3ccc(C(F)(F)F)cc3)c2O[C@H]1CN(C)C(=O)Nc1cccc2ccccc12	T cruzi growth-1 100.6 (no result: IDH1 R132H inh) | T cruzi growth-2 inactive | T cruzi growth-3 112.5 | NIH3T3 tox 62.6 | NIH3T3 tox 2 105.0
Cc1ccc(S(=O)(=O)N(C)C[C@H]2Oc3cc(Br)ccc3S(=O)(=O)N([C@@H](C)CO)C[C@H]2C)cc1	none (no result: T cruzi growth-1)
C[C@@H]1CCCCO[C@H](CN(C)Cc2ccc(C(F)(F)F)cc2)[C@@H](C)CN([C@H](C)CO)C(=O)c2cc(N(C)C)ccc2O1	T cruzi growth-1 inconclusive (no result: IDH1 R132H inh) | T cruzi growth-2 112.4 | T cruzi growth-3 inactive | NIH3T3 tox inactive | NIH3T3 tox 2 inconclusive
C[C@@H]1CN([C@@H](C)CO)C(=O)CCCn2cc(nn2)CO[C@H]1CN(C)C(=O)C1CC1	T cruzi growth-1 inconclusive | T cruzi growth-2 inactive | T cruzi growth-3 inactive | NIH3T3 tox inactive | NIH3T3 tox 2 inactive
CCC1CCc2[nH]c(=S)c(C#N)c(C(F)(F)F)c2C1 (configuration not stated)	none (no result: T cruzi growth-1, KDM4C inh)
Cc1ccc(S(=O)(=O)N(C)C[C@H]2OCCCC[C@H](C)Oc3ccc(NC(=O)Nc4ccccc4)cc3C(=O)N([C@H](C)CO)C[C@@H]2C)cc1	T cruzi growth-1 109.7 (no result: IDH1 R132H inh) | T cruzi growth-2 103.5 | T cruzi growth-3 inactive | NIH3T3 tox inactive | NIH3T3 tox 2 inactive
COc1ccc(S(=O)(=O)Nc2ccc3c(c2)C(=O)N([C@H](C)CO)C[C@H](C)[C@@H](CN(C)S(=O)(=O)c2ccc(OC)cc2)OCCCC[C@@H](C)O3)cc1	none
C[C@H]1CN([C@@H](C)CO)S(=O)(=O)c2ccc(C#CCC3CCCC3)cc2O[C@@H]1CN(C)C(=O)CN(C)C	none
CC(C)C[C@H](NC(=O)[C@@H](O)[C@H](N)Cc1ccccc1)C(=O)O	none (no result: T cruzi growth-1, KDM4C inh)
C[C@@H]1CCCCO[C@@H](CN(C)S(=O)(=O)c2ccc(F)cc2)[C@H](C)CN([C@H](C)CO)C(=O)c2cc(NC(=O)NC3CCCCC3)ccc2O1	none (no result: IDH1 R132H inh)
